# Bioassay records as filed in PubChem.
# TRPN1 ag: zebrafish TRPN1 channel agonists, primary screen, cell-based, HEK293, calcium fluorescence. transient receptor potential cation channel N1 (TRPN1/NompC), Danio rerio. HEK293 zebrafish TRPN1-YFP, Fluo-8 calcium fluorescence; 100% = response to 87 µM carbachol. activation, % at 3 µM. 220,000 compounds, 0.18% hits;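 active means activation above its plate's cutoff, the mean activation of test wells on that plate plus 3 SD, cut at about 19% in these data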;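 further: 0% = DMSO alone and 100% = 87 µM carbachol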
#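 Material: zebrafish TRPN1-YFP in HEK293 cells. Doses: one dose of 3 µM, 0.3% DMSO. Incubation: dye 1 h 37 °C plus 30 min RT. Measured by: intracellular calcium fluorescence with Fluo-8.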
# ABCG2 inh: ABCG2 efflux pump inhibitors, primary screen, multiplex with ABCB1, IgMXP3 cells, flow cytometry; Broad substrate specificity ATP-binding cassette transporter ABCG2 (Homo sapiens), Q9UNQ0; JC-1 efflux; inhibition, % at 6.6 µM; 190,000 compounds, 0.1% hits; AID 1325, 2008;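 active means inhibition above 80%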;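 further: 0% = DMSO and 100% = nicardipine control wells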
#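 Test system: ABCG2 IgMXP3 and barcoded ABCB1 CCRF-Adr cell mix; Schedule: cells with compound and JC-1, 10 min at 25 °C, rotating, no wash; Technique: flow cytometry of retained JC-1 fluorescence; Measure: % inhibition of efflux relative to nicardipine and DMSO; Controls: nicardipine high and DMSO low controls.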
# ROMK mod: ROMK potassium channel modulators, primary screen, cell-based, thallium flux, MLSMR library | ATP-sensitive inward rectifier potassium channel 1 (Homo sapiens), P48048 | B-score at 10 µM | 130,000 compounds, 2% hits | Tet-inducible ROMK, thallium flux fluorescence; actives lie on both sides;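 active means signal ratio slope over the read window, or its plate-corrected B-score, at least 3 SD from the plate mean, either direction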;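 further: B-score of the F/F0 ratio slope over 7 to 12 s after thallium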
# Calb biofilm kill: clotrimazole potentiators killing C. albicans biofilm, primary screen, 4-compound mixtures | 120,000 compounds, 0.02% hits | inhibition, % at 7.6 µM | C. albicans biofilm persisters + clotrimazole, fluorescence viability; primary screen in compound mixtures of four per well;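 further: compounds exposed to preformed 24 h biofilms for 48 h; 0% = untreated biofilm control and 100% = clotrimazole plus chlorhexidine kill blank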
#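 Incubation: 24 h biofilm formation, then 48 h compound exposure, 37 °C | Material: C. albicans biofilms | Buffer or medium: RPMI/MOPS medium, pH 7.0 | Measured by: 2-h Alamar Blue fluorescence, 535/590 nm excitation/emission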
# TRPML3 ag: human TRPML3 channel agonists, primary screen, cell-based, HEK293 TRPML3-YFP, Fluo-8 calcium fluorescence, 3 µM; Mucolipin-3 (Homo sapiens), Q8TDD5; 100% = the carbachol control signal; activation, % at 3 µM; 220,000 compounds, 0.29% hits; AID 1448, 2008;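 active means activation above its plate's cutoff, the mean activation of the plate's test wells plus 3 SD, cut at about 12% in these data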;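 further: 0% = DMSO only wells and 100% = carbachol wells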
#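 system = HEK293 cells stably carrying human TRPML3-YFP | doses = one concentration, 3 µM nominal, 0.3% DMSO | timing = dye loading 1 h 37 °C then 30 min ambient, 125 s read | detection = Fluo-8 calcium dye fluorescence, ex 470-495, em 515-575 nm | benchmarks = high control carbachol 87 µM, low control DMSO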
# ABCB1 inh: ABCB1 efflux pump inhibitors, primary screen, cell-based, multiplex, flow cytometry, ABCG2 counter-screen. CCRF-Adr cells, JC-1 efflux. inhibition, % at 6.6 µM. 190,000 compounds, 0.067% hits. ATP-dependent translocase ABCB1 (Homo sapiens), P08183; in the data active means inhibition above about 40%;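 further: 0% = vehicle and 100% = reference inhibitor; higher value means more JC-1 retained so stronger ABCB1 efflux block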
# Target sequence (P08183 whole entry, looked up): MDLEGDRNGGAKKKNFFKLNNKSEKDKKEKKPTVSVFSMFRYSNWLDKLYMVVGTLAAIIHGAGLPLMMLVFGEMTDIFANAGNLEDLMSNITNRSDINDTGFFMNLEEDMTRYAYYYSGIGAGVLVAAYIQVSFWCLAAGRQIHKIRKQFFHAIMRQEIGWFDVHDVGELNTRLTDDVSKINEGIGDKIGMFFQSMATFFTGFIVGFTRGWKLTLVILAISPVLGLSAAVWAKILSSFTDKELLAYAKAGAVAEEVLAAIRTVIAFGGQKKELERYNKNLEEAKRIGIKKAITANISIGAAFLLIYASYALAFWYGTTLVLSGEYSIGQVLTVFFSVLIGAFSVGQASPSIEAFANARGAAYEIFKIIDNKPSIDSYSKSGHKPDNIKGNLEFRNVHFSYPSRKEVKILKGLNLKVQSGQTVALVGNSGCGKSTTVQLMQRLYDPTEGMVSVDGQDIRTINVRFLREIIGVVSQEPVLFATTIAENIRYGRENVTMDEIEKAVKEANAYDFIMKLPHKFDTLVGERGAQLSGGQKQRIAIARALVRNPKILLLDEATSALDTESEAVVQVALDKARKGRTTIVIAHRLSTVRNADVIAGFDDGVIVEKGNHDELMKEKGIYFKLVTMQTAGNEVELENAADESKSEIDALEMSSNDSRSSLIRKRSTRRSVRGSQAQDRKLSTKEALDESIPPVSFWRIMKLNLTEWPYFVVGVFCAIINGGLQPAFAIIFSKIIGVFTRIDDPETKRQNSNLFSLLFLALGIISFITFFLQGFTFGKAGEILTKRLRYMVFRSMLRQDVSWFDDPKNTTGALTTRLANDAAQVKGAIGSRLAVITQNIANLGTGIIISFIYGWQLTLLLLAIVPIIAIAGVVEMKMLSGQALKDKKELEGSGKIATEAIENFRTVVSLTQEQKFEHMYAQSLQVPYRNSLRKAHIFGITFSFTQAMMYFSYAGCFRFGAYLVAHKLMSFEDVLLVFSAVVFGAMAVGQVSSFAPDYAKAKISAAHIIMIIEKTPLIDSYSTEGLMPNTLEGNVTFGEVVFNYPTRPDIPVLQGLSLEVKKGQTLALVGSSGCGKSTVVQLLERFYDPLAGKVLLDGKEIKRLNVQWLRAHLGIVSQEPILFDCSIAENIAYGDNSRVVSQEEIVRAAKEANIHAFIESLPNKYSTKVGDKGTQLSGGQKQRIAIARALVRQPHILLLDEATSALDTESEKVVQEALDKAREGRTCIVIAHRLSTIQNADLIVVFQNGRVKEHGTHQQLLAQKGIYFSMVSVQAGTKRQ
# TRPN1 counter: zebrafish TRPN1 channel agonists, counter-screen for TRPML3 agonist project, cell-based, HEK293 TRPN1-YFP, Fluo-8 calcium; AID 1525, 2009; activation, % at 3 µM; shares compounds with TRPML3 ag; 310 compounds, 10% hits; Fluo-8 calcium fluorescence; scaled: carbachol wells 100%, DMSO wells 0%;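 active means mean activation over replicates above a set limit taken from the earlier TRPN1 channel primary screen, cut at about 19% in these data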;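 further: 100% = carbachol and 0% = 0.3% DMSO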
# TRPML3 ag conf: human TRPML3 channel agonists, confirmation, cell-based, HEK293 TRPML3-YFP, Fluo-8 calcium, triplicate; shares compounds with TRPML3 ag; Fluo-8 calcium fluorescence; 100% set by carbachol, 0% by DMSO; activation, % at 3 µM; 310 compounds, 80% hits; AID 1526, 2009;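 active means activation above a set limit derived from the earlier primary screen, cut at about 12% in these data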
# Active calls of the source: *; . = not tested or not shown. Only a selection was taken, and hits are over-represented in it overall.
SMILES,TRPN1 ag,ABCG2 inh,ROMK mod,Calb biofilm kill,TRPML3 ag,ABCB1 inh,TRPN1 counter,TRPML3 ag conf
C=CCN1C=CC(=C/C=C(/C#N)C(=O)OCC)C=C1,16,6,.,13,12*,1,18,14*
CC1CCN(S(=O)(=O)c2ccc(C(C)C)cc2)CC1,2,1,0.4,-1,68*,0,8,118*
Cc1ccc(S(=O)(=O)N2CCCCC2)cc1NC(=O)Cn1c(=O)cnc2ccccc21,0,-2,0.59,15,1,1,.,.
CCOc1ncccc1C(=O)NCc1ccccc1Cl,-2,7,-0.19,8,-1,2,.,.
COc1cc2oc3ccccc3c2cc1N(CC(=O)N1CCCCC1)S(=O)(=O)c1ccc(C)cc1,16,19,-4.9*,.,179*,3,48*,147*
CC(C)(C)C(=O)NC(=S)NNC(=O)c1ccncc1,0,15,-0.41,21,1,1,.,.
Cc1cccc(-c2noc(CN(C(C)C)S(=O)(=O)c3ccc(F)cc3)n2)c1,2,5,.,.,75*,1,0,56*
COc1ccc(N(C)S(=O)(=O)c2ccc(C)cc2)c([N+](=O)[O-])c1,-2,11,-0.84,-3,35*,2,-1,42*
COc1ccc(S(=O)(=O)NC2CCCCC2)c(C)c1C,-2,12,-1.8,.,14*,1,-1,15*
COc1ccccc1N1CCN(C(=O)C2CCCCN2S(=O)(=O)c2ccc(C)cc2)CC1 (centres undefined),1,.,.,24,14*,.,0,11
CCCNC(=O)Cn1c(=O)/c(=C\c2ccc(-c3cccc([N+](=O)[O-])c3)o2)s/c1=C\C(=O)C(C)(C)C,0,-9,.,8,1,0,.,.
COc1ccccc1N(CC(=O)N(c1ccccc1)C(C)C)S(=O)(=O)c1cccs1,-2,4,-2.3,13,-1,3,.,.
CCOC(=O)C(C)(C)N(Cc1cccc(C)c1)S(=O)(=O)c1cccc([N+](=O)[O-])c1,-2,44,.,-4,12*,1,-1,36*
CCOc1ccc2c(c1)C(C)=CC(C)(C)N2S(=O)(=O)c1ccc(C)cc1,-1,10,-0.3,19,16*,0,-1,33*
CCCCC(CC)C(=O)Nc1ncc([N+](=O)[O-])s1 (centres undefined),14,5,.,4,13*,0,16,6
O=C(CSc1nc(-c2ccco2)cc(C(F)(F)F)n1)NCCN1CCOCC1,1,6,0.46,22,0,1,.,.
COc1ccc(-c2nnn3c2nc(NCc2ccccc2)c2ccccc23)cc1,0,2,0.57,1,1,0,.,.
NC(=O)c1cccc(N=Cc2cc(Cl)cc(Cl)c2O)c1,-1,4,1.3,18,1,0,.,.
CCOC(=O)C1CCN(C(=O)COc2ccc([N+](=O)[O-])cc2)CC1,0,9,-1.4,-33,1,1,.,.
CCN(CC)CCN1c2ccccc2Sc2ccc3ccccc3c21,0,.,.,12,0,.,.,.
N#C/C(=C\c1c[nH]c2ccccc12)c1nnc2n1CCCCC2,0,8,.,7,0,0,.,.
O=C(O/N=C1\CCCCC1c1ccc([N+](=O)[O-])cc1[N+](=O)[O-])c1c(F)cccc1F (centres undefined),-2,16,.,.,57*,9,-2,6
O=C(Nc1ncccn1)c1cc([N+](=O)[O-])cc([N+](=O)[O-])c1,0,9,-0.64,17,1,1,.,.
Cc1c(NC(=O)/C(C#N)=C\c2cccs2)c(=O)n(-c2ccccc2)n1C,1,0,.,15,0,0,.,.
O=c1[nH]c(CNCc2cccnc2)nc2ccccc12,0,20,-0.11,7,1,2,.,.
SMILES,TRPN1 ag,ABCG2 inh,ROMK mod,Calb biofilm kill,TRPML3 ag,ABCB1 inh,TRPN1 counter,TRPML3 ag conf
COc1ccc(NS(=O)(=O)c2ccc(OC)c(N(C)S(=O)(=O)c3ccc(Cl)cc3)c2)cc1,0,31,.,.,69*,15,-1,34*
O=c1c2ccccc2nc(-c2ccc(Cl)cc2Cl)n1O,0,0,0.58,25,0,1,.,.
COc1ccc(S(=O)(=O)N2CCCCCC2)cc1Br,-2,4,-2,24,106*,1,-2,70*
CCOc1ccc(S(=O)(=O)N2CCCCC2)c(C)c1C,-1,24,-0.13,14,84*,1,-2,77*
CC1CCCC(C)N1C(=C(Cl)Cl)C(=C1SCCS1)[N+](=O)[O-] (centres undefined),0,6,0.33,12,14*,1,10,55*
C=C(C)Cn1cnc2cc(C)c(C)cc21,-1,0,.,3,0,0,.,.
COCCOC(=O)C1=C(C)OC(N)=C(C#N)C1c1ccc2c(c1)OCO2 (centres undefined),0,0,-1.1,.,-1,0,.,.
Cc1ccc(S(=O)(=O)N2CCC(=O)N(C(COCc3ccc(C(F)(F)F)cc3)C(C)C)CC2)cc1 (centres undefined),1,10,-1.6,15,55*,5,0,77*
CCN(c1ccccc1)S(=O)(=O)c1ccc(F)cc1C,-2,10,.,.,24*,1,-3,50*
CCCc1ccc(NS(=O)(=O)c2c(C)oc(C)c2C(=O)OC)cc1,-1,.,.,17,-1,.,.,.
Cc1cccc(C)c1-n1nnnc1S(=O)(=O)Cc1ccccc1Cl,1,4,-0.33,.,26*,0,0,14*
COc1ccc(S(=O)(=O)N2CCCCCC2)cc1N(C)S(=O)(=O)c1ccc(C)cc1,2,4,.,13,55*,1,2,49*
Cc1ccc(S(=O)(=O)N(C)C)cc1NC(=S)N1CCN(Cc2ccc3c(c2)OCO3)CC1,3,0,0.45,5,2,-1,.,.
CC1CCC(NC(=O)CCNC(=O)c2ccccc2)CC1 (centres undefined),-1,-1,-0.53,-6,-1,0,.,.
COC(=O)c1ccc(/C=C(\C#N)c2nc3ccccc3s2)cc1,14,0,.,.,14*,0,1,1
